Source: article PMC4883117 (Fitoterapia, 2015)
Where “and” joins values, the source holds several entries; their conditions need not be identical. Equal entries are not always repeated. Where two headings read alike, the source gives them in different places.

Assays:
[1] = system: Trypanosoma brucei brucei; assay: In vitro antitrypanosomal Alamar Blue assay on T. brucei trypomastigote cultures; assay type: cell-based; conditions: for Antitrypanosomal activity IC50 / Antitrypanosomal activity IC90: T. b. brucei, 37 °C, mean ± S.D. of duplicate observations, tested range 0.4–10 μg/mL; for IC50 / IC90: Trypanosoma brucei; for IC50: read-out: Antitrypanosomal activity IC50; for IC90: read-out: Antitrypanosomal activity IC90
In short: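 T. b. brucei trypomastigotes seeded at 2 × 10^6 cell/mL and exposed to test compound at three concentrations (40–1.6 or […]). Incubated 72 h at 37 °C, then parasite growth read by Alamar Blue. IC50 and IC90 were fitted from dose–response curves and given as mean ± S.D. of duplicate observations. Difluoromethylornithine served as positive control.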

THP1 cells = assay: Cytotoxicity against THP1 cell cultures; assay type: cell-based, human
[2] = Cytotoxicity against THP1 cell cultures; assay type: cell-based, human; conditions: human, THP1 cells
μ-opioid receptors = μ-opioid receptors (Homo sapiens, UniProt P35372); assay: Opioid receptor radioligand binding assay; conditions: for Ki: read-out: μ-opioid receptor Ki; for IC50: read-out: μ-opioid receptor binding IC50
Chain of μ-opioid receptors (P35372 whole entry): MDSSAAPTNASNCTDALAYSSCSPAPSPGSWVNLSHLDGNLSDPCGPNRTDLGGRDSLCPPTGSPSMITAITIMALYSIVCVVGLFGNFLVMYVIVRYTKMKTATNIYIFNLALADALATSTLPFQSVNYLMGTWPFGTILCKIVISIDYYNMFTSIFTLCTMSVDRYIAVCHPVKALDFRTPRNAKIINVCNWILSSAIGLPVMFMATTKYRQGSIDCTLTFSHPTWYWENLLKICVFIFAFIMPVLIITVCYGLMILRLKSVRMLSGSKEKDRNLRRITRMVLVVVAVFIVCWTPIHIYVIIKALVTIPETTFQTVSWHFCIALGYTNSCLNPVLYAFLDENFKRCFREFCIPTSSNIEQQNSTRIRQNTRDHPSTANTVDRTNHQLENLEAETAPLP

Row | Compound | Antitrypanosomal activity IC50 ([1]; 72 h) [µg/mL] | Antitrypanosomal activity IC90 ([1]; 72 h) [µg/mL] | THP1 cell toxicity IC50 (THP1 cells) [µg/mL] | antitrypanosomal activity (in words) ([1]; tested concentrations range 0.32–8.23 μM) | IC50 ([1]; 72 h) [µg/mL] | IC90 ([1]; 72 h) [µg/mL] | IC50 [1] [µM] | IC90 [1] [µM] | IC50 [2] [µg/mL] | radio ligand displacement in μ-opioid receptor binding assay (μ-opioid receptors) [%] | Ki (μ-opioid receptors) | IC50 (μ-opioid receptors) [µM]
1 | 2α-Hydroxyheinsiagenin A 3-O-[α-L-rhamnopyranosyl-(1→2)-β-D-glucopyranosyl-(1→2)]-β-D-glucopyranoside [Compound 3] | 2.75 | 3.53 | >10 | – | – | – | – | – | – | – | – | –
2 | 2α-Hydroxyheinsiagenin A 3-O-[β-D-glucopyranosyl-(1→2)]-[β-D-glucopyranosyl]-(1→4)]-β-D-glucopyranoside [Compound 4] | 3.04 | 4.64 | >10 | – | – | – | – | – | – | – | – | –
3 | C/C(=C\C=C\[C@@H](C)[C@H]1CC[C@@]2(C)C3=C(CC[C@]12CO)[C@@]1(C)CC[C@H](O[C@@H]2O[C@H](CO)[C@@H](O[C@@H]4O[C@H](CO)[C@@H](O)[C@H](O)[C@H]4O)[C@H](O)[C@H]2O[C@@H]2O[C@H](CO)[C@@H](O)[C@H](O)[C@H]2O[C@@H]2O[C@@H](C)[C@H](O)[C@@H](O)[C@H]2O)C(C)(C)[C@@H]1CC3)C(=O)N[C@@H]1C(=O)O[C@H](C)[C@@H]1C [Compound 5, N-(2S, 3R, 4R-3-methyl-4-pentanolid-2-yl)-18-hydroxylanosta-8 (9), 22E, 24E-trien-27-amide-3-O-[α-L-rhamnopyranosyl-(1→2)-O-β-D-glucopyranosyl-(1→2)]-[β-D-glucopyranosyl-(1→4)]-β-D-glucopyranoside] | >10 | >10 | >10 | no antitrypanosomal activity | – | – | – | – | – | – | – | –
4 | NCCCC(N)(C(=O)O)C(F)F (stereo not drawn) [DFMO, difluoromethylornithine, reference compound] | – | – | – | – | 2.38 | 5.28 | 13.1 | 29 | > 10 | – | – | –
5 | Heinsiagenin A 3-O-[α-L-rhamnopyranosyl-(1→2)-β-D-glucopyranosyl-(1→2)]-[β-D-glucopyranosyl-(1→4)]-β-D-glucopyranoside [Compound 2] | 3.08 | 4.27 | >10 | – | – | – | – | – | – | 61.0 | 0.872 µM and 0.87 µM | 1.74
6 | Heinsiagenin A 3-O-[α-L-rhamnopyranosyl-(1→2)-β-D-glucopyranosyl-(1→2)]-β-D-glucopyranoside [Compound 1] | 9.13 | 11.05 | >10 | – | – | – | – | – | – | 65.9 | 9.94 µM | 19.9
